Results from ChEMBL document CHEMBL1157401, “Anticancer activity of isoobtusilactone A from Cinnamomum kotoense: involvement of apoptosis, cell-cycle dysregulation, mitochondria regulation, and reactive oxygen species” (J Nat Prod, 2008).
Activity calls are given as the source filed them. No cut-off for these calls is given here.

Legend:
A549 [1] = assay: Cell cycle arrest in human A549 cells assessed as accumulation at G2/M phase at 100 uM after 72 hrs; assay type: functional
Procedure, shortened: (§1)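 Flow cytometry of cell cycle: A549 (5 × 10^5 per 60 mm dish) treated next day with 50 or 100 µM for 24, 48 or 72 h. Adherent and floating cells pooled, fixed in PBS-MeOH 1:2 at 4 °C for at least 18 h, then stained 30 min in the dark with PI 50 µg/mL plus RNase A 50 µg/mL. Sub-G1 taken as the subdiploid fraction; at least three runs.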

A549 [2] = assay: Induction of cytochrome C release in human A549 cells by ELISA; assay type: functional, cell-based; conditions: TDE = time-dependent effect
Procedure, shortened: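 Cytochrome c release: A549 cells given 100 µM or DMSO vehicle for 6, 12, 18 or 24 h at 37 °C. Cytosolic fraction taken by digitonin permeabilization and mitochondrial fraction by detergent lysis, each measured by cytochrome c ELISA. Three experiments, mean ± SE.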

A549 [3] = assay: Induction of p27kip1 level in human A549 cells at 100 uM after 18 hrs by ELISA; assay type: functional, cell-based
Procedure, shortened: (§2)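 p53, p21/WAF1 and p27kip1 in A549 lysates by sandwich ELISA after 1, 10 or 100 µM for 6-24 h. Lysate incubated 2 h for p53 and p27kip1, 1 h for p21, at room temperature. HRP-streptavidin and TMB used, absorbance read at 450 nm, values from standard curves. Three experiments, mean ± SE.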

A549 [4] = assay: Inhibition of migration in human A549 cells; assay type: functional, cell-based
Procedure, shortened: (§3)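 Transwell migration with 8 µm inserts, or Matrigel-coated inserts for invasion: 5 × 10^4 A549 cells in serum-free medium placed in the upper chamber over medium with 10% FBS, 24 h at 37 °C, 5% CO2. Migrated cells stained, dye extracted and read at 560 nm. Reported as percent of control; compound tested at 1 and 10 µM, with NAC pretreatment in reversal tests.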

A549 [5] = assay: Reversal of inhibition of invasion in human A549 cells at 10 uM in presence of N-acetyl-l-cysteine; assay type: functional, cell-based; procedure, shortened: as §3
A549 [6] = assay: Cell cycle arrest in human A549 cells assessed as accumulation at G1 phase at 50 uM after 72 hrs; assay type: functional; procedure, shortened: as §1
A549 [7] = assay: Cell cycle arrest in human A549 cells assessed as accumulation at S phase at 50 uM after 48 hrs; assay type: functional; procedure, shortened: as §1
A549 [8] = assay: Increase in Bax level in human A549 cells after 6 hrs by ELISA; assay type: functional, cell-based
Procedure, shortened: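 Bax and Bcl-2 in A549 lysates by sandwich ELISA after 1, 10 or 100 µM for 6-24 h. Lysate incubated 1 h at room temperature, HRP-streptavidin and TMB used, absorbance read at 450 nm. Levels interpolated from protein standard curves and compared with vehicle; three experiments, mean ± SE, ANOVA with Dunnett's test.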

A549 [9] = assay: Cell cycle arrest in human A549 cells assessed as accumulation at subG1 phase at 100 uM after 48 hrs; assay type: functional; procedure, shortened: as §1
A549 [10] = assay: Decrease in mitochondrial potential in human A549 cells assessed as decrease in fluorescent intensity of rhodamine 123 staining; assay type: functional, cell-based
Procedure, shortened: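 Mitochondrial membrane potential: A549 cells with or without 100 µM for 6, 12, 18 or 24 h, then moved to serum-free medium containing 10 µM rhodamine 123 for 15 min at 37 °C. Cells collected and fluorescence read within 15 min, ex 490 / em 515 nm.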

A549 [11] = assay: Cell cycle arrest in human A549 cells assessed as accumulation at G2/M phase at 100 uM after 24 hrs; assay type: functional; procedure, shortened: as §1
A549 [12] = assay: Cell cycle arrest in human A549 cells assessed as accumulation at G1 phase at 100 uM after 24 hrs; assay type: functional; procedure, shortened: as §1
A549 [13] = assay: Cell cycle arrest in human A549 cells assessed as accumulation at S phase at 50 uM after 72 hrs; assay type: functional; procedure, shortened: as §1
A549 [14] = assay: Cytotoxicity against human A549 cells after 48 hrs by MTT assay; assay type: functional, cell-based; conditions: A549, 48 h
A549 [15] = assay: Inhibition of invasion in human A549 cells; assay type: functional, cell-based; procedure, shortened: as §3
A549 [16] = assay: Induction of apoptosis in human A549 cells assessed as apoptotic nucleosome at 1 uM after 24 hrs; assay type: functional
Procedure, shortened: (§4)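 Apoptosis by cytoplasmic mono- and oligonucleosomes (nucleosome ELISA): A549 cells given 1, 10 or 100 µM for 6, 12, 18 or 24 h and lysed, then lysate assayed photometrically. Expressed relative to control; three experiments, mean ± SE, ANOVA with Dunnett's test.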

A549 [17] = assay: Cytotoxicity against human A549 cells after 72 hrs by TB dye exclusion assay; assay type: functional, cell-based; conditions: A549, 72 h
A549 [18] = assay: Cell cycle arrest in human A549 cells assessed as accumulation at S phase at 50 uM after 24 hrs; assay type: functional; procedure, shortened: as §1
A549 [19] = assay: Cytotoxicity against human A549 cells after 48 hrs by TB dye exclusion assay; assay type: functional, cell-based; conditions: A549, 48 h
A549 [20] = assay: Cell cycle arrest in human A549 cells assessed as accumulation at subG1 phase at 50 uM after 48 hrs; assay type: functional; procedure, shortened: as §1
A549 [21] = assay: Cell cycle arrest in human A549 cells assessed as accumulation at G2/M phase at 100 uM after 48 hrs; assay type: functional; procedure, shortened: as §1
A549 [22] = assay: Cell cycle arrest in human A549 cells assessed as accumulation at subG1 phase at 100 uM after 72 hrs; assay type: functional; procedure, shortened: as §1
A549 [23] = assay: Induction of apoptosis in human A549 cells assessed as apoptotic nucleosome at 100 uM after 24 hrs; assay type: functional; procedure, shortened: as §4
A549 [24] = assay: Cytotoxicity against human A549 cells after 24 hrs by MTT assay; assay type: functional, cell-based; conditions: A549, 24 h
A549 [25] = assay: Induction of p53 level in human A549 cells at 100 uM after 12 hrs by ELISA; assay type: functional, cell-based; procedure, shortened: as §2
A549 [26] = assay: Cell cycle arrest in human A549 cells assessed as accumulation at subG1 phase at 50 uM after 72 hrs; assay type: functional; procedure, shortened: as §1
A549 [27] = assay: Cell cycle arrest in human A549 cells assessed as accumulation at S phase at 100 uM after 72 hrs; assay type: functional; procedure, shortened: as §1

Q: Which results are given for `C=C1OC(=O)/C(=C/CCCCCCCCCCCCC)[C@@H]1O` [ISOOBTUSILACTONE A]?
A: Activity (A549 [1]): 42.03%; Activity (A549 [2]): tde; Activity (A549 [3]): Active; Activity (A549 [4]): Active; Activity (A549 [5]): Active; Activity (A549 [6]): 38.62%; Activity (A549 [7]): 46.72%; Activity (A549 [8]): Active; Activity (A549 [9]): 47.64%; Activity (A549 [10]): Active; Activity (A549 [11]): 18.18%; Activity (A549 [12]): 42.88%; Activity (A549 [13]): 47.74%; IC50 (A549 [14]): 1950 nM; Activity (A549 [15]): Active; Activity (A549 [16]): 16; IC50 (A549 [17]): 724 nM; Activity (A549 [18]): 30.81%; IC50 (A549 [19]): 891 nM; Activity (A549 [20]): 36.73%; Activity (A549 [21]): 15.59%; Activity (A549 [22]): 60.25%; Activity (A549 [23]): 25; IC50 (A549 [24]): 5130 nM; Activity (A549 [25]): Active; Activity (A549 [26]): 54.08%; Activity (A549 [27]): 16.24%
